Assay results from ChEMBL document CHEMBL4689842, “EUbOPEN Chemogenomics Library wave 1” (2021).

Test system: HEK-293T
Experiment: Multiplex assay against HEK293T;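 for Population Tubulin-Different-Phenotype (%): share of the cells with healthy nuclei that show this phenotype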
Format: toxicity, cell-based
Settings: human
Summary of the method: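 Phenotypes for tubulin, mitochondrial mass and membrane permeability are expressed as per cents of healthy-nucleus cells. Cells were stained live at seeding with Hoechst33342, BioTracker Green Microtubule Cytoskeleton Dye, MitoTracker Red and Annexin V Alexa Fluor 680, then imaged after compound addition on a CQ1 microscope at 37°C and 5% CO2. Machine-learning gating in CellPathfinder separated Hoechst high-intensity objects from normal cells, divided normal cells by nuclear state (healthy, pyknosed, fragmented) and divided pyknosed cells into mitotic or apoptotic.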

[1] = 12 h, 1 µM, compound concentration 1 uM, replicate 1
[2] = 12 h, 1 µM, compound concentration 1 uM, replicate 2
[3] = 12 h, 10 µM, compound concentration 10 uM, replicate 1
[4] = 12 h, 10 µM, compound concentration 10 uM, replicate 2
[5] = 24 h, 1 µM, compound concentration 1 uM, replicate 1
[6] = 24 h, 1 µM, compound concentration 1 uM, replicate 2
[7] = 24 h, 10 µM, compound concentration 10 uM, replicate 1
[8] = 24 h, 10 µM, compound concentration 10 uM, replicate 2
[9] = 48 h, 1 µM, compound concentration 1 uM, replicate 1
[10] = 48 h, 1 µM, compound concentration 1 uM, replicate 2
[11] = 48 h, 10 µM, compound concentration 10 uM, replicate 1
[12] = 48 h, 10 µM, compound concentration 10 uM, replicate 2

## CC(C)c1noc(N2CCC(COc3ccc(-c4ccc(S(C)(=O)=O)cc4)nc3)CC2)n1 [GSK-1292263]
[1]
  Population Apoptotic (%): 36%
  Population Fragmented Nuclei (%): 14%
  Population Healthy Nuclei (%): 31%
  Population Hoechst High Intensity Objects (%): 14%
  Population Membrane Permeable-Phenotype (%): 8%
  Population Mitochondria Different-Phenotype (%): 65%
  Population Mitotic Cells (%): 63%
  Population Normal (%): 85%
  Population Pyknosed Nuclei (%): 54%
  Population Tubulin-Different-Phenotype (%): 34%
  Total Cell Count: 304
[2]
  Population Apoptotic (%): 12%
  Population Fragmented Nuclei (%): 2%
  Population Healthy Nuclei (%): 50%
  Population Hoechst High Intensity Objects (%): 1%
  Population Membrane Permeable-Phenotype (%): 7%
  Population Mitochondria Different-Phenotype (%): 15%
  Population Mitotic Cells (%): 87%
  Population Normal (%): 98%
  Population Pyknosed Nuclei (%): 46%
  Population Tubulin-Different-Phenotype (%): 16%
  Total Cell Count: 228
[3]
  Population Apoptotic (%): 50%
  Population Fragmented Nuclei (%): 14%
  Population Healthy Nuclei (%): 11%
  Population Hoechst High Intensity Objects (%): 18%
  Population Membrane Permeable-Phenotype (%): 16%
  Population Mitochondria Different-Phenotype (%): 68%
  Population Mitotic Cells (%): 50%
  Population Normal (%): 81%
  Population Pyknosed Nuclei (%): 74%
  Population Tubulin-Different-Phenotype (%): 72%
  Total Cell Count: 276
[4]
  Population Apoptotic (%): 13%
  Population Fragmented Nuclei (%): 7%
  Population Healthy Nuclei (%): 20%
  Population Hoechst High Intensity Objects (%): 12%
  Population Membrane Permeable-Phenotype (%): 8%
  Population Mitochondria Different-Phenotype (%): 26%
  Population Mitotic Cells (%): 86%
  Population Normal (%): 87%
  Population Pyknosed Nuclei (%): 72%
  Population Tubulin-Different-Phenotype (%): 26%
  Total Cell Count: 131
[5]
  Population Apoptotic (%): 39%
  Population Fragmented Nuclei (%): 15%
  Population Healthy Nuclei (%): 32%
  Population Hoechst High Intensity Objects (%): 19%
  Population Membrane Permeable-Phenotype (%): 2%
  Population Mitochondria Different-Phenotype (%): 57%
  Population Mitotic Cells (%): 60%
  Population Normal (%): 80%
  Population Pyknosed Nuclei (%): 51%
  Population Tubulin-Different-Phenotype (%): 37%
  Total Cell Count: 316
[6]
  Population Apoptotic (%): 15%
  Population Fragmented Nuclei (%): 6%
  Population Healthy Nuclei (%): 62%
  Population Hoechst High Intensity Objects (%): 3%
  Population Membrane Permeable-Phenotype (%): 8%
  Population Mitochondria Different-Phenotype (%): 14%
  Population Mitotic Cells (%): 84%
  Population Normal (%): 96%
  Population Pyknosed Nuclei (%): 31%
  Population Tubulin-Different-Phenotype (%): 31%
  Total Cell Count: 270
[7]
  Population Apoptotic (%): 58%
  Population Fragmented Nuclei (%): 15%
  Population Healthy Nuclei (%): 12%
  Population Hoechst High Intensity Objects (%): 23%
  Population Membrane Permeable-Phenotype (%): 7%
  Population Mitochondria Different-Phenotype (%): 78%
  Population Mitotic Cells (%): 41%
  Population Normal (%): 76%
  Population Pyknosed Nuclei (%): 72%
  Population Tubulin-Different-Phenotype (%): 75%
  Total Cell Count: 298
[8]
  Population Apoptotic (%): 14%
  Population Fragmented Nuclei (%): 7%
  Population Healthy Nuclei (%): 38%
  Population Hoechst High Intensity Objects (%): 9%
  Population Membrane Permeable-Phenotype (%): 4%
  Population Mitochondria Different-Phenotype (%): 32%
  Population Mitotic Cells (%): 85%
  Population Normal (%): 90%
  Population Pyknosed Nuclei (%): 53%
  Population Tubulin-Different-Phenotype (%): 55%
  Total Cell Count: 139
[9]
  Population Apoptotic (%): 37%
  Population Fragmented Nuclei (%): 16%
  Population Healthy Nuclei (%): 41%
  Population Hoechst High Intensity Objects (%): 14%
  Population Membrane Permeable-Phenotype (%): 4%
  Population Mitochondria Different-Phenotype (%): 32%
  Population Mitotic Cells (%): 62%
  Population Normal (%): 85%
  Population Pyknosed Nuclei (%): 42%
  Population Tubulin-Different-Phenotype (%): 35%
  Total Cell Count: 377
[10]
  Population Apoptotic (%): 14%
  Population Fragmented Nuclei (%): 4%
  Population Healthy Nuclei (%): 80%
  Population Hoechst High Intensity Objects (%): 4%
  Population Membrane Permeable-Phenotype (%): 8%
  Population Mitochondria Different-Phenotype (%): 3%
  Population Mitotic Cells (%): 85%
  Population Normal (%): 95%
  Population Pyknosed Nuclei (%): 14%
  Population Tubulin-Different-Phenotype (%): 22%
  Total Cell Count: 482
[11]
  Population Apoptotic (%): 63%
  Population Fragmented Nuclei (%): 24%
  Population Healthy Nuclei (%): 10%
  Population Hoechst High Intensity Objects (%): 25%
  Population Membrane Permeable-Phenotype (%): 8%
  Population Mitochondria Different-Phenotype (%): 37%
  Population Mitotic Cells (%): 36%
  Population Normal (%): 74%
  Population Pyknosed Nuclei (%): 64%
  Population Tubulin-Different-Phenotype (%): 58%
  Total Cell Count: 296
[12]
  Population Apoptotic (%): 14%
  Population Fragmented Nuclei (%): 8%
  Population Healthy Nuclei (%): 62%
  Population Hoechst High Intensity Objects (%): 3%
  Population Membrane Permeable-Phenotype (%): 12%
  Population Mitochondria Different-Phenotype (%): 12%
  Population Mitotic Cells (%): 85%
  Population Normal (%): 96%
  Population Pyknosed Nuclei (%): 28%
  Population Tubulin-Different-Phenotype (%): 54%
  Total Cell Count: 176
